High-throughput results deposited in PubChem BioAssay by several laboratories.
SENP6 inh – SENP6 protease inhibitors, primary screen, biochemical, luminescence, uHTS; hit rate 1.8% among 330,000; Sentrin-specific protease 6 (Homo sapiens), Q9GZR1; inhibition, % at 10 µM; Recombinant SENP6 catalytic domain, aminoluciferin luminescence;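 active means inhibition above about 50% at the single tested dose, limit read from the data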;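 further: plate controls were DMSO wells with enzyme for no effect and DMSO wells lacking enzyme for full effect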
SENP7 block – SENP7 protease inhibitors, primary screen, biochemical, luminescence, uHTS. Sentrin-specific protease 7 (Homo sapiens), Q9BQF6. recombinant SENP7, Z-RLRGG-aminoluciferin luminescence, 40 min. inhibition, % at 5 µM. hit rate 1.5% among 330,000;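 active means inhibition above about 50% at the single test dose, limit read from the data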;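 further: plate controls were DMSO with enzyme for no effect and no enzyme buffer wells for full effect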
Target sequence (Q9BQF6 706-1050 limits assumed): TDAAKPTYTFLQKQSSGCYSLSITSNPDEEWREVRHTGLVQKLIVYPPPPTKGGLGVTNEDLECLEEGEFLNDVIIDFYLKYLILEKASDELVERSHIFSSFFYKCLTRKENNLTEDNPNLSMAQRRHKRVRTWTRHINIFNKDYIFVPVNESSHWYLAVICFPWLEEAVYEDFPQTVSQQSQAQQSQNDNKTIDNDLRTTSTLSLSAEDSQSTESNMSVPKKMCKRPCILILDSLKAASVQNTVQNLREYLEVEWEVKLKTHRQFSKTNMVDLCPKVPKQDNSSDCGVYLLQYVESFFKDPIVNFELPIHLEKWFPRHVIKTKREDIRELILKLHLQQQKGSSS
SENP8 block-1 – SENP8 protease inhibitors, primary screen, biochemical, luminescence. Sentrin-specific protease 8 (Homo sapiens), Q96LD8. purified SENP8, Z-RLRGG-aminoluciferin cleavage. inhibition, % at 10 µM. hit rate 1.2% among 330,000. AID 2540, 2010; in the data active means inhibition above about 50%
Target sequence (Q96LD8 whole entry, looked up): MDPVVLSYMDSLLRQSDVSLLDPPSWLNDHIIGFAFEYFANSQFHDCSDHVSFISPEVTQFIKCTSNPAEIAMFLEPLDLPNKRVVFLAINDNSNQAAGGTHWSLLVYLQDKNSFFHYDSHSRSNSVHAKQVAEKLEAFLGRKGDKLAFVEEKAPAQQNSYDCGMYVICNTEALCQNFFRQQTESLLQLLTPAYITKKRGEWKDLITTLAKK
HSP90 inh – HSP90 inhibitors, primary screen, cell lysate, luminescence. Heat shock protein HSP 90 (rabbit reticulocyte lysate; luciferase refolding). Rabbit reticulocyte lysate, luciferase refolding luminescence, 3 h. inhibition, % at 5.6 µM. hit rate 0.91% among 290,000. AID 1789, 2009;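 active means inhibition above the screen-wide mean plus 3 SD, computed separately per campaign, cut at about 16% in these data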;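 further: 0% = DMSO wells and 100% = 60 µM geldanamycin wells; inhibitors lower the luminescence because luciferase stays unfolded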
SENP1 FRET inh – human SENP1 catalytic domain inhibitors, primary screen, biochemical, FRET, uHTS. Sentrin-specific protease 1 (Homo sapiens), Q9P0U3. recombinant SENP1 catalytic domain, CyPet-SUMO1-YPet FRET cleavage. inhibition, % at 10 µM. hit rate 0.21% among 360,000. AID 624204, 2012;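 active means inhibition at least 30% at 10 µM, raw YFP signal under a set limit, fluorescence ratio 0.5 to 1.5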;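 further: 0% = enzyme with DMSO and 100% = no enzyme wells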
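Controls: no-enzyme wells low, DMSO-plus-enzyme wells high control. Test system: human recombinant His6-tagged SENP1 catalytic domain enzyme. Reagent: SFCypet-SUMO1-SFYpet FRET protein substrate, 25 nM final. Doses: one dose per compound, 10 µM, 0.5% DMSO. Detection: FRET, CFP and YFP emission. Timing: 50 min reaction at room temperature.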
SENP8 block-2 – human SENP8 protease inhibitors, primary screen, biochemical, fluorescence, Nedd8 protein substrate, uHTS; Sentrin-specific protease 8 (Homo sapiens), Q96LD8; recombinant SENP8; inhibition, % at 20 µM; hit rate 0.64% among 360,000; AID 602440, 2012; in the data active means inhibition mostly above about 40%, no sharp cut-off; inactive means mostly below about 27%
HSP90 confirm – HSP90 inhibitors, confirmation, cell lysate, luminescence; hit rate 64% among 2,300; shares compounds with HSP90 inh; rabbit reticulocyte lysate, luciferase refolding luminescence, 3 h; AID 1846, 2009; inhibition, % at 5.9 µM; in the data active means inhibition above about 18%;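 further: 0% = vehicle wells and 100% = reference inhibitor wells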
FLuc counter – firefly luciferase inhibitors, HSP90 counter-screen, confirmation, artefact control for HSP90 inhibitor project, biochemical, luminescence, triplicate | hit rate 48% among 2,300 | purified native firefly luciferase | inhibition, % at 5.9 µM | shares compounds with HSP90 inh;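 active means inhibition above the mean inhibition of all tested sample wells plus 3 SD, cut at about 10% in these data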;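 further: 0% = DMSO with luciferase and 100% = wells lacking luciferase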
* marks the source's active call; other numbers are inactive results; i = inactive; / = no result given. This is a sample that favours compounds with a hit; in the whole collection about 2.9% have one here.

SMILES	SENP6 inh	SENP7 block	SENP8 block-1	HSP90 inh	SENP1 FRET inh	SENP8 block-2	HSP90 confirm	FLuc counter
COC(=O)c1[nH]c2cccc(Cl)c2c1NC(=O)CN1CCCCC1C (centres undefined)	-34	5	5	2	-2	-47	/	/
C[C@H](NC(=O)c1nc[nH]c1C(=O)NCC(=O)OCc1ccccc1)C(=O)OC(C)(C)C	13	1	1	62*	3	4	-10	-17
COCCn1c(C)cc(C(=O)COC(=O)c2ccc[nH]c2=O)c1C	-21	3	7	31*	3	13	45*	54*
O=C(CCOc1ccccc1)Nc1ccccc1[N+](=O)[O-]	12	3	-2	0	-1	15	/	/
COc1ccc(-c2csc(Nc3ccc(S(N)(=O)=O)cc3)n2)cc1OC	0	3	10	23*	-15	-232	-7	-6
COc1ccc(-c2c(C)nc3c(-c4ccc(F)cc4)cnn3c2N)cc1	-15	4	-13	17*	1	-265	16*	11*
Brc1ccc(N=Nc2ccc3ccccc3n2)cc1	97*	100*	96*	61*	-1	29	95*	86*
CCOc1ccc(N=C(NN)c2ccc3ccccc3n2)cc1	24	1	0	28*	-6	-46	12	-4
CC(C)Oc1ccc(CCC(=O)NNC(=S)Nc2ccccc2)cc1	-10	4	1	18*	0	10	-6	-10
NC(=O)c1ccc(-c2nnc(Nc3ccc(S(N)(=O)=O)cc3)c3ccccc23)cc1	-20	2	0	-2	1	-170	/	/
Nc1nc(-c2ccco2)c(-c2ccco2)s1	-3	10	7	20*	21	-67	0	-3
c1csc(CNc2ccc3c(c2)OCCO3)c1	/	/	/	31*	-20	-88	21*	15*
O=S(=O)(Nc1ccc(S(=O)(=O)N2CCCC2)cc1)c1ccccc1Br	-19	-13	-10	/	-1	0	/	/
COc1ccc(-c2nc(-c3cccs3)no2)cc1	99*	99*	96*	33*	2	27	87*	81*
CCOc1ccc(C(=O)Nc2ccc3[nH]ncc3c2)cc1	13	5	-8	18*	2	6	40*	11*
CC(C)C1COS(=O)(=O)NC1CC(=O)SC(C)(C)C (centres undefined)	-1	7	-1	-1	-1	9	/	/
C=CCN1C(=O)/C(=C\c2ccc(Oc3nc(N4CCOCC4)nc(N4CCOCC4)n3)c(OC)c2)SC1=S	-3	5	-3	39*	3	25	10	0
CC(Oc1ccc2c(c1)oc(=O)c1ccccc12)C(=O)NC(Cc1c[nH]c2ccc(O)cc12)C(=O)O (centres undefined)	4	1	-1	47*	1	-143	-2	-5
CCCc1nc(SCC(=O)Nc2nc3c(s2)CCCC3)c2ccccc2n1	7	0	4	19*	0	13	11	0
CCn1c2ccccc2c2nnc(NN)nc21	21	8	7	-2	0	33	/	/
COc1ccc(-c2cc(C(=O)N3CCCC(C(F)(F)F)C3)c3ccccc3n2)cc1OC (centres undefined)	-10	-12	6	/	1	-408	/	/
Cc1c(C(=O)Nc2ccccc2)cn2c(nc3ccccc32)c1C#N	-14	-1	-1	35*	-27	-410	2	-2
CCc1nc2ccc(C(=O)NCCCn3ccnc3)cn2c1N(C)Cc1cc2ccccc2s1	/	/	/	/	2	9	/	/
CC(C)C(=O)Nc1nc2cc3c(cc2s1)OCCO3	33	27	-1	28*	0	22	40*	34*
N#CCc1ccc(NC(=O)/C=C/c2ccc([N+](=O)[O-])o2)cc1	/	/	/	60*	-19	20	9	-7
SMILES	SENP6 inh	SENP7 block	SENP8 block-1	HSP90 inh	SENP1 FRET inh	SENP8 block-2	HSP90 confirm	FLuc counter
Cc1cc2nc3ccc(=[N+](C)C)cc-3sc2cc1N	/	/	/	82*	13	57*	89*	38*
C#CCn1cc(/C=C2\NC(=O)NC2=O)c2ccccc21	-14	-7	-7	67*	-22	-60	53*	-9
Cc1ccc(NC(=O)Cc2ccc3c(c2)OCCO3)cc1S(=O)(=O)N1CCCCC1	3	6	2	27*	1	20	6	0
O=C(c1ccccc1Cc1ccccc1)N1CCN(S(=O)(=O)c2ccccc2Br)CC1	-16	-3	2	/	1	8	/	/
O=C(CNc1cccc(S(=O)(=O)N2CCCC2)c1)Nc1cccc(C(F)(F)F)c1	2	-5	0	/	1	7	/	/
CC(=O)c1c(C)[nH]c(C(=O)OCCOc2ccccc2)c1C	-4	11	-1	34*	2	14	55*	57*
CC1=NN(c2ccccc2)C(=O)/C1=C\N(O)c1ccccc1	25	36	7	41*	3	76*	80*	-17
O=C(Nc1ccc2oc(-c3ccccc3)nc2c1)c1cccnc1	-13	-2	-3	-2	-1	-6	/	/
Cc1ccc(O)c(C(=O)c2cc(C#N)c(=O)n(CC3CCCO3)c2)c1 (centres undefined)	-18	6	-1	-2	-8	-7	/	/
O=C(c1cccc(OC2CCN(Cc3ccc(F)cc3)CC2)c1)N1CCCC1	-4	1	6	1	0	10	/	/
COc1ccc(/C=C2\CCC(C3CCCC3)C2=O)cc1OC (centres undefined)	12	1	-5	1	-7	17	/	/
O=C(Nc1ccc2c(c1)nc1n2CCSC1)c1ccco1	-3	5	-2	35*	-88	-75	45*	20*
O=C(O)c1cccc(N/N=C/C2=C(Cl)c3cc(Cl)ccc3SC2)c1	/	/	/	18*	-34	-28	27*	30*
CCc1noc(C)c1C(=O)OCC(=O)Nc1cccc(C)c1	15	6	-8	/	2	2	/	/
CCOC(=O)c1n[nH]n(-c2cc(Cl)cc(Cl)c2)c1=O	-13	-8	4	0	0	6	/	/
O=C(CN1CCN(c2ccccc2)CC1)N1N=CCC1c1ccccc1 (centres undefined)	-31	2	-2	39*	1	15	-9	-9
Cc1cc2ccccc2n1CCNC(=O)c1cccs1	4	2	0	23*	-51	-44	39*	-3
COc1ccc(-n2ncc3c(SCC(=O)OC(C)C)ncnc32)cc1	/	/	/	/	1	-27	/	/
